Results published in ChEMBL document CHEMBL1155029, “Novel amodiaquine congeners as potent antimalarial agents” (Bioorg Med Chem, 2008).

Assays:
Plasmodium falciparum [1] = experiment: Antimalarial activity against chloroquine-sensitive Plasmodium falciparum D10 as LDH reporter activity; format: functional, organism-based
In short: (§1)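 Asynchronous P. falciparum cultures (1–1.5% parasitaemia, 1% final hematocrit) exposed to serial dilutions for 72 h at 37 °C under 1% O2/5% CO2/94% N2. Compounds dissolved in water or DMSO, diluted in medium (final DMSO <1%). Growth read as pLDH activity (OD650, modified Makler method). IC50 given as mean ± SD of at least three experiments in duplicate.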

Plasmodium falciparum [2] = experiment: Relative selectivity against Plasmodium falciparum W2 as IC50 ratio compared to chloroquine; format: functional
In short: (§2)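 Asynchronous P. falciparum cultures (D-10 or W-2; 1–1.5% parasitaemia, 1% haematocrit) incubated 72 h at 37 °C under 1% O2/5% CO2/94% N2 with serial drug dilutions (water or DMSO, final DMSO <1%). Growth read as pLDH activity at OD650. Chloroquine IC50 divided by compound IC50 within each experiment, ratios averaged.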

[3] = Ratio of IC50 for chloroquine-resistant Plasmodium falciparum W2 to IC50 for chloroquine-sensitive Plasmodium falciparum D10; format: functional
Plasmodium falciparum [4] = experiment: Antimalarial activity against chloroquine-resistant Plasmodium falciparum W2 as LDH activity; format: functional, organism-based; in short: as §1
Plasmodium falciparum [5] = experiment: Relative selectivity against Plasmodium falciparum D10 as IC50 ratio compared to chloroquine; format: functional; in short: as §2
[6] = Cytotoxicity against HMEC1 cells by MTT assay; format: cell-based; settings: Homo sapiens, HMEC-1
In short: (§3)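 Human cell lines (SV40-immortalized microvascular endothelial HMEC-1 in MCDB 131 with 10% FCS, EGF, hydrocortisone, glutamine, Hepes; K562 in RPMI 1640 with 10% FCS, glutamine) exposed to serial compound dilutions 72 h at 37 °C, 5% CO2. MTT added 3 h; formazan dissolved in SDS/DMF buffer pH 4.7, read 550 nm (ref 650 nm). IC50 for 50% growth inhibition.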

[7] = Cytotoxicity against mouse WEHI13 cells by MTT assay; format: cell-based
In short: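 Murine WEHI clone 13 fibrosarcoma cells in RPMI 1640 with 10% FCS and glutamine, treated with serial compound dilutions 72 h at 37 °C, 5% CO2. MTT added for 3 h, formazan solubilized in SDS/DMF lysing buffer pH 4.7, absorbance 550 nm against 650 nm reference. IC50 is dose giving 50% growth inhibition.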

K562 = experiment: Cytotoxicity against human K562 cells by MTT assay; format: cell-based; in short: as §3

## CCN(CC)Cc1cc(C)n(Nc2ccnc3cc(Cl)ccc23)c1C
Plasmodium falciparum [1]
  IC50: 69 nM
Plasmodium falciparum [2]
  Ratio IC50: 1.2
[3]
  Ratio IC50: 2.8
Plasmodium falciparum [4]
  IC50: 193 nM
Plasmodium falciparum [5]
  Ratio IC50: 0.2

## Cc1cc(CNCC23CCCN2CCC3)c(C)n1Nc1ccnc2cc(Cl)ccc12
Plasmodium falciparum [1]
  IC50: 222 nM
Plasmodium falciparum [2]
  Ratio IC50: 0.5
[3]
  Ratio IC50: 1.6
Plasmodium falciparum [4]
  IC50: 358 nM
Plasmodium falciparum [5]
  Ratio IC50: 0.1

## CCN(CC)Cc1cc(-c2ccc(Cl)cc2)n(Nc2ccnc3cc(Cl)ccc23)c1C
Plasmodium falciparum [1]
  IC50: 26.1 nM
[6]
  IC50: 5810 nM
Plasmodium falciparum [2]
  Ratio IC50: 18.5
[7]
  IC50: 1450 nM
[3]
  Ratio IC50: 1.6
Plasmodium falciparum [4]
  IC50: 42.5 nM
Plasmodium falciparum [5]
  Ratio IC50: 0.9

## Clc1ccc2c(Nc3ccc(CNC[C@@H]4CCCN5CCCC[C@H]45)c(Cl)c3)ccnc2c1
Plasmodium falciparum [1]
  IC50: 23.6 nM
[6]
  IC50: 5520 nM
Plasmodium falciparum [2]
  Ratio IC50: 28
[7]
  IC50: 2770 nM
[3]
  Ratio IC50: 1.2
Plasmodium falciparum [4]
  IC50: 28.8 nM
Plasmodium falciparum [5]
  Ratio IC50: 1.8

## Cc1cc(CN2CCCC2)c(C)n1Nc1ccnc2cc(Cl)ccc12
Plasmodium falciparum [1]
  IC50: 80.7 nM
Plasmodium falciparum [2]
  Ratio IC50: 0.7
[3]
  Ratio IC50: 4.2
Plasmodium falciparum [4]
  IC50: 336 nM
Plasmodium falciparum [5]
  Ratio IC50: 0.2

## Cc1cc(CNC(C)(C)C)c(C)n1Nc1ccnc2cc(Cl)ccc12
Plasmodium falciparum [1]
  IC50: 48.6 nM
Plasmodium falciparum [2]
  Ratio IC50: 0.9
[3]
  Ratio IC50: 5.3
Plasmodium falciparum [4]
  IC50: 255 nM
Plasmodium falciparum [5]
  Ratio IC50: 0.3

## CCN(CC)Cc1ccc(Nc2ccnc3cc(Cl)ccc23)cc1O [ISOQUINE]
Plasmodium falciparum [1]
  IC50: 23.7 nM
Plasmodium falciparum [2]
  Ratio IC50: 17.6
[3]
  Ratio IC50: 1.3
Plasmodium falciparum [4]
  IC50: 30.2 nM
Plasmodium falciparum [5]
  Ratio IC50: 1.3

## Cc1c(CN2CCCC2)cc(-c2ccccc2)n1Nc1ccnc2cc(Cl)ccc12
Plasmodium falciparum [1]
  IC50: 42.9 nM
[6]
  IC50: 12900 nM
Plasmodium falciparum [2]
  Ratio IC50: 4.2
[7]
  IC50: 3880 nM
[3]
  Ratio IC50: 3.3
Plasmodium falciparum [4]
  IC50: 140 nM
K562
  IC50: 2920 nM
Plasmodium falciparum [5]
  Ratio IC50: 0.7

## Cc1c(CNC[C@@H]2CCCN3CCCC[C@H]23)cc(-c2ccccc2)n1Nc1ccnc2cc(Cl)ccc12
Plasmodium falciparum [1]
  IC50: 36.5 nM
[6]
  IC50: 13500 nM
Plasmodium falciparum [2]
  Ratio IC50: 1.1
[7]
  IC50: 7440 nM
[3]
  Ratio IC50: 14.1
Plasmodium falciparum [4]
  IC50: 515 nM
K562
  IC50: 1680 nM
Plasmodium falciparum [5]
  Ratio IC50: 0.8

## Oc1cc(Nc2ccnc3cc(Cl)ccc23)ccc1CNCCC12CCCN1CCC2
Plasmodium falciparum [1]
  IC50: 90.3 nM
Plasmodium falciparum [2]
  Ratio IC50: 2.1
[7]
  IC50: 12200 nM
[3]
  Ratio IC50: 1.7
Plasmodium falciparum [4]
  IC50: 153 nM
Plasmodium falciparum [5]
  Ratio IC50: 0.3

## Oc1cc(Nc2ccnc3cc(Cl)ccc23)ccc1CNC[C@@H]1CCCN2CCCC[C@H]12
Plasmodium falciparum [1]
  IC50: 8.5 nM
[6]
  IC50: 7940 nM
Plasmodium falciparum [2]
  Ratio IC50: 22
[7]
  IC50: 4430 nM
Plasmodium falciparum [4]
  IC50: 14.3 nM
Plasmodium falciparum [5]
  Ratio IC50: 2.8

## Cc1c(CNC(C)(C)C)cc(-c2ccccc2)n1Nc1ccnc2cc(Cl)ccc12
Plasmodium falciparum [1]
  IC50: 63.5 nM
Plasmodium falciparum [2]
  Ratio IC50: 0.7
[3]
  Ratio IC50: 18.5
Plasmodium falciparum [4]
  IC50: 1180 nM
Plasmodium falciparum [5]
  Ratio IC50: 0.4

## CCN(CC)Cc1cc(-c2ccccc2)n(Nc2ccnc3cc(Cl)ccc23)c1C
Plasmodium falciparum [1]
  IC50: 42.7 nM
[6]
  IC50: 16700 nM
Plasmodium falciparum [2]
  Ratio IC50: 9.9
[7]
  IC50: 4380 nM
[3]
  Ratio IC50: 1.4
Plasmodium falciparum [4]
  IC50: 59.2 nM
K562
  IC50: 3620 nM
Plasmodium falciparum [5]
  Ratio IC50: 0.7

## CCN(CC)CCCC(C)Nc1ccnc2cc(Cl)ccc12 (stereo not given) [CHLOROQUINE]
[6]
  IC50: > 32000 nM
[7]
  IC50: > 38000 nM
K562
  IC50: 29000 nM

## Oc1cc(Nc2ccnc3cc(Cl)ccc23)ccc1CNCC12CCCN1CCC2
Plasmodium falciparum [1]
  IC50: 81.9 nM
Plasmodium falciparum [2]
  Ratio IC50: 2.2
[3]
  Ratio IC50: 0.9
Plasmodium falciparum [4]
  IC50: 77 nM
Plasmodium falciparum [5]
  Ratio IC50: 0.4

## Cc1c(CNCC[C@@H]2CCCN3CCCC[C@H]23)cc(-c2ccccc2)n1Nc1ccnc2cc(Cl)ccc12
Plasmodium falciparum [1]
  IC50: 154 nM
[6]
  IC50: 14600 nM
Plasmodium falciparum [2]
  Ratio IC50: 0.8
[7]
  IC50: 7220 nM
[3]
  Ratio IC50: 5
Plasmodium falciparum [4]
  IC50: 776 nM
K562
  IC50: 2610 nM
Plasmodium falciparum [5]
  Ratio IC50: 0.2

## Cc1c(CN2CCCC2)cc(-c2ccc(Cl)cc2)n1Nc1ccnc2cc(Cl)ccc12
Plasmodium falciparum [1]
  IC50: 30.7 nM
[6]
  IC50: 7180 nM
Plasmodium falciparum [2]
  Ratio IC50: 15.8
[7]
  IC50: 2060 nM
[3]
  Ratio IC50: 1.6
Plasmodium falciparum [4]
  IC50: 49.6 nM
Plasmodium falciparum [5]
  Ratio IC50: 0.8

## Cc1cc(CNC[C@@H]2CCCN3CCCC[C@H]23)c(C)n1Nc1ccnc2cc(Cl)ccc12
Plasmodium falciparum [1]
  IC50: 70.7 nM
[6]
  IC50: 5400 nM
Plasmodium falciparum [2]
  Ratio IC50: 3.1
[7]
  IC50: 5510 nM
[3]
  Ratio IC50: 0.8
Plasmodium falciparum [4]
  IC50: 53.4 nM
Plasmodium falciparum [5]
  Ratio IC50: 0.4
